An excerpt weighted towards active compounds, which were near 4.1% of everything screened.
KCC2 mod – KCC2 (human) Cl- transport modulation | Q9H2X9 | KCC2 cells, thallium flux FluoZin-2 fluorescence | B-score of Tl+ flux slope (higher = more flux/activation; lower = inhibition) at 10 µM | 190,000 tested, 2.2% active;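 active = thallium flux slope and its plate-corrected score both differing from the plate sample mean at a set confidence after two filtering rounds, in either direction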;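 note: slope of fluorescence scaled to starting intensity during 10 to 20 s after thallium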
KCNK9 block – inhibitors of human KCNK9 two-pore domain potassium channel | Q9NPC2 | HEK293 KCNK9, FluxOR thallium flux fluorescence; stronger effect = lower value | B-score at 10 µM | 310,000 tested, 1.2% active;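 active = ratio B-score over 3 SD below the library mean, with starting fluorescence within 5 SD of its mean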;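 note: negative B-score means less thallium flux so channel inhibition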
Target sequence (Q9NPC2 whole entry, looked up, the tested form may be a part): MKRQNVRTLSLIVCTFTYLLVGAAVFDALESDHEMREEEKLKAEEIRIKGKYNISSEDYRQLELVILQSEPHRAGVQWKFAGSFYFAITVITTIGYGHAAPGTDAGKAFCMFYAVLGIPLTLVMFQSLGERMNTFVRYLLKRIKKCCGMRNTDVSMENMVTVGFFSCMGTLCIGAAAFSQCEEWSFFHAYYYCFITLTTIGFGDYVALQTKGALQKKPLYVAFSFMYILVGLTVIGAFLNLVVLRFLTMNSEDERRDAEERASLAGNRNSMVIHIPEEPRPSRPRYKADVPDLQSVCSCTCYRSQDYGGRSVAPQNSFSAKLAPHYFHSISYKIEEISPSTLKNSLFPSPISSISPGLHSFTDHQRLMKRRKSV
KCNQ1 act – potentiates or activates the human KCNQ1 potassium channel; B-score at 10 µM; CHO-K1 KCNQ1, thallium flux FluxOR fluorescence; stronger effect = higher value; P51787; 310,000 tested, 0.35% active; AID 2648;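 active = fluorescence ratio B-score, a plate-corrected score, at least three library SD, with initial intensity B-score within 5 SD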
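Assay system: CHO-K1 cells stably expressing KCNQ1. Medium: assay buffer for compound exposure, DMSO matched across wells. Timing: 37 °C overnight plating, 90-min dark dye load, 20-min compound pretreatment. Signal: kinetic FluxOR fluorescence, 10 s baseline plus 110 s post-stimulus.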
KCNK3 block – human KCNK3 channel inhibition, primary screen; O14649; CHO-KCNK3 thallium flux, FluxOR fluorescence; stronger effect = lower value; B-score at 10 µM; 340,000 tested, 0.84% active;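 active = B-score under library mean minus 4 SD, starting fluorescence ratio at most library mean plus 5 SD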;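 note: more negative B-score means stronger inhibition of thallium flux through KCNK3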
Target sequence (O14649 whole entry, looked up): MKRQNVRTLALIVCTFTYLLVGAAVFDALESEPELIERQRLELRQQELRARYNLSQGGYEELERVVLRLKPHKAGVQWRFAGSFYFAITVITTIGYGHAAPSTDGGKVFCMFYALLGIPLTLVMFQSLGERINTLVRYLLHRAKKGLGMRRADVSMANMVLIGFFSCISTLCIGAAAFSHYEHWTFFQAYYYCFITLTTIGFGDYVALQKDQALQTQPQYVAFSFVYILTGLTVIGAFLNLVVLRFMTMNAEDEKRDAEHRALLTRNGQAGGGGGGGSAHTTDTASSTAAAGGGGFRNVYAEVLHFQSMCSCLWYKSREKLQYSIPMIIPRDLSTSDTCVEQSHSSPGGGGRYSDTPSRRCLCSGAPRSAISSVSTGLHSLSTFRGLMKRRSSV
KCNQ1 block – inhibitors of human KCNQ1 potassium channel | P51787 | CHO-K1 KCNQ1, FluxOR thallium flux fluorescence; stronger effect = higher value | B-score at 10 µM | 310,000 tested, 1.3% active;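 active = compounds whose thallium flux B-score, printed positive for inhibition, exceeds three library SD while starting fluorescence stays within three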;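 note: channel opened by potassium depolarization with thallium stimulus after 20 min compound exposure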
hERG protect – shields human hERG channel from block by proarrhythmic agents; Q12809; CHO-hERG, FluxOR thallium flux, dofetilide IC70 present; activation (rescue from dofetilide block), less the hit threshold, % at 10 µM; 310,000 tested, 0.51% active;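 active = activation above the mean of controls blocked by dofetilide plus 5 SD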;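 note: thallium influx through hERG after potassium depolarization seen as dye fluorescence rise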
KCC2 sec1 – KCC2 (human) modulation, secondary assay; HEK293-KCC2, thallium flux, FluoZin2 fluorescence; stronger effect = higher value; AID 1713; shares compounds with KCC2 mod; 3,700 tested, 15% active; normalised thallium flux (F/F0 slope) at 10 µM;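 active = thallium flux slope above the same plate's solvent-only control mean plus 3 SD; inconclusive = the two replicate wells disagree; inactive = no significant difference from solvent-only control wells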
KCC2 bumet counter – bumetanide-insensitive thallium flux in KCC2 cells with ouabain, counter-screen | shares compounds with KCC2 mod | HEK293-KCC2 + bumetanide/ouabain, thallium flux FluoZin2; stronger effect = higher value | normalized thallium flux at 10 µM | 3,700 tested, 49% active;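 active = thallium entry rate above the same plate's blocked-transporter control wells by more than 3 SD; inconclusive = the two repeat wells disagree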;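 note: raw slope of fluorescence over initial fluorescence between 10 and 20 s after thallium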
KCC2 sec2 – KCC2 (human) modulation, second secondary assay; HEK293-KCC2, thallium flux FluoZin2 fluorescence; actives lie on both sides; F/F0 rise rate, 10–20 s post-thallium; shares compounds with KCC2 mod; 3,700 tested, 23% active; normalized thallium flux at 10 µM;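 active = thallium flux slope more than 3 SD above or below the plate's solvent-only control mean, mostly below; inconclusive = the two repeat wells disagreed; inactive = no significant shift from solvent-only controls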;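 note: raw slope with 0.1% DMSO as baseline and bumetanide as block control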
HEK counter1 – parental HEK flux effect, counter-screen. AID 1716. HEK293 parental cells, thallium flux FluoZin2, ouabain; baseline-ratio fluorescence slope, 10–20 s after thallium. 3,700 tested, 46% active. shares compounds with KCC2 mod. thallium flux rate (normalised fluorescence) at 10 µM;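 active = thallium flux rate significantly above the same plate's solvent-only control wells, beyond their mean plus 3 SD; inconclusive = the two replicate wells gave conflicting results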
KCC2 retest ouab – modulates human KCC2 on retest with ouabain; shares compounds with KCC2 mod; HEK293-KCC2, thallium flux FluoZin2 fluorescence; bidirectional: low = inhibitor, high = activator; raw Tl+ flux slope (below DMSO = inhibition, above = activation) at 10 µM; AID 1717; 3,700 tested, 48% active;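 active = thallium flux slope beyond 3 SD from same-plate DMSO control mean in most replicates, usually higher, sometimes lower; inconclusive = repeat tests gave conflicting results; inactive = no significant difference from controls in most replicates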;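 note: slope of initial-normalized fluorescence between seconds 10 and 20 after thallium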
HEK293 Tl flux2 – acts in parental HEK cells, second KCC2 counter-screen. shares compounds with KCC2 mod. HEK293 parental, thallium flux FluoZin-2 fluorescence slope. thallium flux slope at 10 µM. 3,700 tested, 33% active;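 active = thallium flux slope above the same plate's solvent-control mean plus 3 SD in both duplicate wells; inconclusive = duplicate wells that disagreed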;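 note: run without ouabain in cells lacking the KCC2 cotransporter; slope of fluorescence scaled to its starting value between 10 and 20 s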
* = called active by the depositor; i = inactive; ? = inconclusive; . = not tested or not shown.

SMILES	KCC2 mod	KCNK9 block	KCNQ1 act	KCNK3 block	KCNQ1 block	hERG protect	KCC2 sec1	KCC2 bumet counter	KCC2 sec2	HEK counter1	KCC2 retest ouab	HEK293 Tl flux2
CCOC(=O)C1=C(C)Nc2ccccc2N=C1NC(=O)c1oc2ccccc2c1COC	.	.	.	i	.	.	.	.	.	.	.	.
S=c1[nH]nc(COc2ccc(Cl)cc2)n1Cc1ccco1	10*	i	i	i	i	-6	0.0096	0.057*	0.029	0.012*	0.028*	?
Cc1cc(-c2nc3ncccc3o2)ccc1NC(=S)NC(=O)c1ccco1	10*	i	i	i	i	-5	0.013*	0.04*	0.036	0.035*	0.035*	0.016*
O=C(c1ccc(Cl)cc1)C1CCN(C(=S)Nc2ccccc2)CC1	.	.	.	i	.	.	.	.	.	.	.	.
C=CCn1c(Cc2cccs2)nnc1SCC(=O)c1cccc(Br)c1	-2.5	i	i	i	i	-17	.	.	.	.	.	.
COC(=O)[C@@H](NC(=O)O[C@@H]1C(=O)c2ccc(OC)cc2O[C@H]1c1cccc(C(F)(F)F)c1)C(C)C	5.6*	i	i	.	i	-7	0.0064	0.011*	0.031	0.015*	?	0.013*
O=C(CCCN1C(=O)/C(=C/c2ccccc2)SC1=S)N1CCOCC1	.	i	i	i	i	-12	.	.	.	.	.	.
Cc1ccc(OCC(=O)NNC(=O)Nc2ccc(Cl)cc2)c(Br)c1	.	i	i	i	i	-8	.	.	.	.	.	.
Cc1[nH]n(-c2ccccc2)c(=O)c1C(=O)c1ccccc1	4.4*	i	i	i	i	-14	0.0056	0.0085*	0.034	0.012*	0.022	0.014*
Cc1nc(C(=O)NNC(=O)c2ccccc2Cl)c(C(F)(F)F)o1	5.6*	i	i	i	i	-6	0.0072	0.007*	0.03	0.0095*	?	?
CCOC(=O)c1cc2c(=O)[nH]ccc2nc1C	13*	i	i	i	i	-8	0.011	?	0.029	0.0074	0.033	0.01
COc1cc(C(=O)NNC(=S)NC(=O)c2ccc(F)cc2)cc(OC)c1OC	6.5*	i	i	i	i	-10	0.011	0.015*	0.033	0.014*	?	0.012
O=C1c2cccc3c([N+](=O)[O-])ccc(c23)C(=O)N1Cc1cccnc1	-5*	i	i	i	i	-20	0.0041*	?	0.026*	0.0058*	0.014*	0.0084*
COc1ccc(CCC(C)Nc2ccccc2F)cc1 (configuration not stated)	-0.43	i	i	i	i	-4	.	.	.	.	.	.
O=C(COC(=O)c1ccccc1F)Nc1ccc(S(=O)(=O)N2CCOCC2)cc1	.	.	.	i	.	.	.	.	.	.	.	.
O=C(O)c1cc([N+](=O)[O-])ccc1NCc1ccccc1Cl	-4.5*	i	i	i	i	-22	?	0.0056*	0.022*	?	0.011*	0.0099
Cc1ccc(C(=O)NCc2ccco2)cc1S(=O)(=O)N1CCCC1	.	i	i	i	i	-8	.	.	.	.	.	.
CCN(CC)c1ccc(NC(=O)c2ccccc2F)cc1	-6.2*	i	i	i	i	-6	0.017	?	0.029	0.0072	0.014	0.0095
O=C(NC(=S)Nc1ccc2c(c1)OCCO2)c1ccco1	100*	i	i	i	i	-8	0.023*	0.1*	0.04	0.083*	0.07*	0.042*
O=C(NCc1ccco1)c1nc2c(nnn2Cc2ccccc2Cl)c(=O)[nH]1	-3.3*	i	i	i	i	-8	0.0082	0.0067	0.028	?	0.014*	0.0089
O=C(NCCN=C1NS(=O)(=O)c2ccccc21)c1ccncc1	7*	i	i	i	i	-7	0.011	0.0058	0.032	?	0.022	0.01
Cc1c(Cl)cccc1Nc1ccccc1C(=O)O	4.6*	i	i	i	i	-5	?	0.024*	0.032	0.013*	?	0.011
CCC(=O)NC(Nc1sc2c(c1C(=O)OC)CCC2)C(Cl)(Cl)Cl (configuration not stated)	-1.2	i	i	i	i	-6	.	.	.	.	.	.
CC(C)(C)[C@@H]1COC(=O)[C@H](Cc2ccc(F)cc2)CC/C=C\C[C@@H](CC(=O)NCCO)C(=O)N1	.	.	.	i	.	.	.	.	.	.	.	.
O=C(NCCS(=O)(=O)N1CCN(c2ccccc2F)CC1)c1cccs1	.	i	i	i	i	-5	.	.	.	.	.	.
SMILES	KCC2 mod	KCNK9 block	KCNQ1 act	KCNK3 block	KCNQ1 block	hERG protect	KCC2 sec1	KCC2 bumet counter	KCC2 sec2	HEK counter1	KCC2 retest ouab	HEK293 Tl flux2
Cc1ccc(Cn2nnc3c(=O)[nH]c(C4CCN(S(=O)(=O)c5ccc(C)cc5)CC4)nc32)cc1	.	i	i	i	i	-8	0.0071	0.0049	0.031	0.008	0.019	0.011
Cn1c(=O)c2nc(-c3ccccc3)c(-c3ccccc3)nc2n(C)c1=O	.	i	i	i	i	-4	.	.	.	.	.	.
CCOc1ccc(NS(=O)(=O)c2ccc(C(=O)N(C)CC(=O)Nc3ccc(C)cc3)cc2)cc1	.	i	i	i	i	-11	.	.	.	.	.	.
Cc1ccc(-n2nnnc2SCC(=O)NC2CCCc3ccccc32)c(C)c1 (configuration not stated)	-0.7	i	i	i	i	-7	.	.	.	.	.	.
COc1cc2ccccc2ccc1=NO	.	.	.	i	.	.	.	.	.	.	.	.
COc1ccc(OCC(=O)Nc2ccc(N3CCOCC3)c(Cl)c2)cc1	0.48	i	i	i	i	-4	.	.	.	.	.	.
